HCV NS3 hel inh – inhibitors of Hepatitis C virus NS3 helicase; NS3 helicase DNA unwinding, Cy5 molecular beacon fluorescence; inhibition, % at 10.9 µM; actives 0.56% (n = 290,000); AID 1800;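 active = inhibition above the mean of all tested compounds plus 3 SD, set per campaign, cut at about 35% in these data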
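Assay system – hepatitis C virus NS3 helicase domain fragment enzyme · Buffer or medium – MOPS pH 6.5, MgCl2, DTT, Tween20, BSA · Reagent – Cy5/quencher beacon DNA duplex and ATP to start · Compound – single 10.9 µM dose · Timing – 1 h at 25 °C · Technique – Cy5 beacon fluorescence read at start and 1 h · Measure – % inhibition of unwinding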
EBNA-1 inh – blocks EBNA-1 binding to DNA; inhibition, % at 14.8 µM; actives 0.34% (n = 300,000); AID 1950; EBNA-1 DNA binding, fluorescence polarization; in the data active = inhibition above about 28%
ZTA DNA inh – counter-screen for EBNA-1 inhibitors: inhibitors of Epstein-Barr virus ZTA; P03206; ZTA-DNA binding, fluorescence polarization; inhibition, % at 11 µM; actives 0.15% (n = 320,000); AID 2234; in the data active = inhibition above about 33%
Target sequence (P03206 whole entry, looked up): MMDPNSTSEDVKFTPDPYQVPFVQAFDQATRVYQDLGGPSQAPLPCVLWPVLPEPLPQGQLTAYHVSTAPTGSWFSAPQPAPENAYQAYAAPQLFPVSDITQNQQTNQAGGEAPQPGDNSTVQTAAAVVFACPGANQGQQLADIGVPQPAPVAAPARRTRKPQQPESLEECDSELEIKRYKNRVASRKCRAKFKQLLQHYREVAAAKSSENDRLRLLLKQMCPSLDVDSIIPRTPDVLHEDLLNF
FID counter – fluorescent intercalator displacement, NS3 helicase counter-screen. AID 1845. actives 0.17% (n = 290,000). DNA fluorescent intercalator displacement, fluorescence. inhibition, % at 7.9 µM; in the data active = inhibition above about 37%;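 also: higher means more ethidium bromide displaced from hairpin DNA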
GPR7 antagonist – human neuropeptides B/W receptor 1 antagonism. actives 1.1% (n = 290,000). inhibition, % at 4.4 µM. P48145. GPR7-expressing cells, fluorescence antagonist assay. AID 1861; in the data active = inhibition above about 16%, passing the limit was not always enough;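 also: cells stimulated with the agonist NPW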
Target sequence (P48145 whole entry, looked up): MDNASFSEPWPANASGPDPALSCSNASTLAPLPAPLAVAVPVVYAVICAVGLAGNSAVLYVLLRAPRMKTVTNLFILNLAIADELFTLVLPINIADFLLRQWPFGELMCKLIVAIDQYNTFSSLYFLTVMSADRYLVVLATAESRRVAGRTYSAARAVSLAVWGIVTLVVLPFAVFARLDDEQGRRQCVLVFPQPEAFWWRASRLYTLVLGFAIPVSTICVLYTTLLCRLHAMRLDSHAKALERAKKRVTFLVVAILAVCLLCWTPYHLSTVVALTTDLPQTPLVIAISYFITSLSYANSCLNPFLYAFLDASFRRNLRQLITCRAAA
EBNA-1 confirm – EBNA-1 (EBV) inhibition, confirmation. Recombinant EBNA-1 DBD, Cy5-DNA fluorescence polarization. inhibition, % at 14.8 µM. actives 35% (n = 830). shares compounds with EBNA-1 inh. AID 2292;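 active = mean inhibition across replicates above a set limit taken from the earlier primary screen, cut at about 28% in these data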
ZTA counter trip – counter-screen for EBNA-1 inhibitors: Epstein-Barr virus ZTA inhibitors, triplicate. shares compounds with EBNA-1 inh. Zta-ZRE DNA binding, Cy5 fluorescence polarization. inhibition, % at 11.1 µM. 830 tested, under 10 active;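 active = mean inhibition over triplicates above a set limit taken from the primary EBNA-1 screen, cut at about 37% in these data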;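 also: purified full length Zta protein with Cy5 labeled ZRE DNA probe; inhibitors lower polarization by freeing the labeled DNA probe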
Zta DNA confirm – confirmation of Epstein-Barr virus ZTA DNA binding inhibitors | shares compounds with ZTA DNA inh | actives 30% (n = 320) | inhibition, % at 11.1 µM | Zta-ZRE DNA binding, fluorescence polarization;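 active = mean inhibition across triplicate runs above the hit threshold derived for the original primary screen, cut at about 33% in these data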
EBNA1 counter – counter-screen for ZTA inhibitors: EBNA-1 DNA binding inhibition. AID 2362. inhibition, % at 14.8 µM. 320 tested, under 10 active. fluorescence polarization. shares compounds with ZTA DNA inh; call rule not given here
A number is an active result. Hits are enriched below; roughly 2% of the tested compounds scored in any of these assays.

How did C=CCn1c(SCC(=O)NCc2ccco2)nc2sc(C)c(C)c2c1=O do in these assays?
HCV NS3 hel inh: inactive; EBNA-1 inh: 42; ZTA DNA inh: inactive; FID counter: inactive; GPR7 antagonist: inactive; EBNA-1 confirm: inactive; ZTA counter trip: inactive

Results for COCCN(CC(=O)Nc1cccc(C)c1C)C(=O)c1cc2c(s1)CCC2 ?
ZTA DNA inh: inactive

What do the screens show for `COCCn1c(SCC(=O)Nc2c(C)n(C)n(-c3ccccc3)c2=O)nc2ccccc2c1=O`?
ZTA DNA inh: inactive

What do the screens show for `Cc1cccc(NC(=O)COc2ccc(/C=C\c3[nH]c(=O)[nH]c(=O)c3[N+](=O)[O-])cc2)c1`?
HCV NS3 hel inh: inactive; EBNA-1 inh: inactive; ZTA DNA inh: 44; FID counter: inactive; GPR7 antagonist: inactive; Zta DNA confirm: 42; EBNA1 counter: inactive

What do the screens show for `Cc1nc(Nc2cccc(Cl)c2)c2oc3ccccc3c2n1`?
HCV NS3 hel inh: inactive; EBNA-1 inh: 29; ZTA DNA inh: inactive; FID counter: inactive; GPR7 antagonist: inactive; EBNA-1 confirm: inactive; ZTA counter trip: inactive

What do the screens show for `c1ccc2sc(SCSc3nc4ccccc4s3)nc2c1`?
HCV NS3 hel inh: inactive; EBNA-1 inh: inactive; ZTA DNA inh: inactive; FID counter: inactive; GPR7 antagonist: inactive

How did CCCn1c(N)c(C(=O)CSc2nncs2)c(=O)[nH]c1=O do in these assays?
ZTA DNA inh: inactive

How did COc1cc2[nH]c(=O)n(Cc3ccccc3Cl)c(=O)c2cc1OC do in these assays?
HCV NS3 hel inh: inactive; EBNA-1 inh: 39; ZTA DNA inh: inactive; FID counter: inactive; GPR7 antagonist: inactive; EBNA-1 confirm: inactive; ZTA counter trip: inactive

How did O=C(Nc1cc(F)cc(F)c1)c1ccc(NCCc2ccccc2)c([N+](=O)[O-])c1 do in these assays?
HCV NS3 hel inh: inactive; EBNA-1 inh: 74; ZTA DNA inh: inactive; FID counter: inactive; GPR7 antagonist: inactive; EBNA-1 confirm: inactive; ZTA counter trip: inactive

Results for N#C/C(=C(/O)COC(=O)CSc1ccc2ccccc2c1)c1nc2ccccc2[nH]1 ?
HCV NS3 hel inh: inactive; EBNA-1 inh: 39; ZTA DNA inh: inactive; FID counter: inactive; GPR7 antagonist: inactive; EBNA-1 confirm: inactive; ZTA counter trip: inactive

What do the screens show for `COc1cccc(-n2cc(C(=O)NC(C)C)c3ccccc3c2=O)c1`?
HCV NS3 hel inh: inactive; EBNA-1 inh: inactive; ZTA DNA inh: 155; FID counter: inactive; GPR7 antagonist: inactive; Zta DNA confirm: inactive; EBNA1 counter: inactive

Results for O=S(=O)(Nc1cc(Sc2cccc3cccnc23)c(O)c2ccccc12)c1ccc(F)cc1 ?
HCV NS3 hel inh: inactive; EBNA-1 inh: 33; ZTA DNA inh: inactive; FID counter: inactive; GPR7 antagonist: inactive; EBNA-1 confirm: inactive; ZTA counter trip: inactive

How did O=C(O)C/C(=C\c1ccc2c(c1)OCO2)c1nc2ccccc2s1 do in these assays?
HCV NS3 hel inh: inactive; EBNA-1 inh: inactive; ZTA DNA inh: inactive; FID counter: inactive; GPR7 antagonist: inactive

Results for c1ccc(-c2ccc(C3=Nn4c(nnc4-c4cc(-c5ccccc5)n[nH]4)SC3)cc2)cc1 ?
HCV NS3 hel inh: inactive; EBNA-1 inh: 33.1; ZTA DNA inh: inactive; FID counter: inactive; GPR7 antagonist: inactive; EBNA-1 confirm: 52.4; ZTA counter trip: inactive

What do the screens show for `CCC(C)[C@H]1CNCCN1CCC12CC3CC(CC(C3)C1)C2` (stereo partly specified)?
ZTA DNA inh: inactive

Results for O=C(Cn1nc(-c2ccc3c(c2)OCCO3)ccc1=O)Nc1ccc(-n2cnnn2)cc1 ?
HCV NS3 hel inh: inactive; EBNA-1 inh: inactive; ZTA DNA inh: inactive; FID counter: inactive; GPR7 antagonist: inactive

Results for CC(C)CN(C(=O)COC(=O)c1ccccn1)c1c(N)n(Cc2ccccc2)c(=O)[nH]c1=O ?
EBNA-1 inh: inactive; ZTA DNA inh: inactive

Results for NC(=O)C1Cc2ccccc2CN1C(=O)c1nn(Cc2ccccc2)c(=O)c2ccccc12 (stereo unspecified) ?
ZTA DNA inh: inactive

Results for Cc1ccc(C)c(N(CC(=O)Nc2ccc(-c3nc4ccc(C)cc4s3)cc2)S(C)(=O)=O)c1 ?
HCV NS3 hel inh: inactive; EBNA-1 inh: 36; ZTA DNA inh: inactive; FID counter: inactive; GPR7 antagonist: inactive; EBNA-1 confirm: inactive; ZTA counter trip: inactive

What do the screens show for `CC1/C(=N/O)CC(c2ccccc2)NC1c1ccccc1` (stereo unspecified)?
HCV NS3 hel inh: inactive; EBNA-1 inh: inactive; ZTA DNA inh: inactive; FID counter: inactive; GPR7 antagonist: inactive

What do the screens show for `C[C@@H](C(=O)NC1CCCCC1)N1C(=O)N2CCc3c([nH]c4ccccc34)[C@@]2(C)C1=O`?
HCV NS3 hel inh: inactive; EBNA-1 inh: inactive; ZTA DNA inh: inactive; FID counter: inactive; GPR7 antagonist: inactive

What do the screens show for `Cc1ccc(OCCC(=O)OCC(=O)NC(=O)c2ccccc2)cc1`?
EBNA-1 inh: inactive; ZTA DNA inh: inactive

What do the screens show for `CC(=O)N1CCN=C1SCc1ccc(C(F)(F)F)cc1`?
HCV NS3 hel inh: inactive; EBNA-1 inh: 41; ZTA DNA inh: inactive; FID counter: inactive; GPR7 antagonist: inactive; EBNA-1 confirm: inactive; ZTA counter trip: inactive

What do the screens show for `COc1ccc(OC)c(S(=O)(=O)NCCO)c1`?
HCV NS3 hel inh: inactive; EBNA-1 inh: inactive; ZTA DNA inh: inactive; FID counter: inactive; GPR7 antagonist: inactive

How did O=C(Oc1cccc(C(=S)N2CCCCC2)c1)c1ccccc1 do in these assays?
HCV NS3 hel inh: inactive; EBNA-1 inh: inactive; ZTA DNA inh: inactive; FID counter: inactive; GPR7 antagonist: inactive

What do the screens show for `O=C(COC(=O)CCCOc1ccccc1)NC1CCS(=O)(=O)C1` (stereo unspecified)?
EBNA-1 inh: inactive; ZTA DNA inh: inactive

Results for CCN(c1ccccc1)S(=O)(=O)c1nnc(NC(=O)C(C)C)s1 ?
HCV NS3 hel inh: inactive; EBNA-1 inh: inactive; ZTA DNA inh: inactive; FID counter: inactive; GPR7 antagonist: inactive

Results for CC(C(=O)Nc1ccc2c(c1)OCO2)c1ccc([N+](=O)[O-])cc1 (stereo unspecified) ?
HCV NS3 hel inh: inactive; EBNA-1 inh: inactive; ZTA DNA inh: inactive; FID counter: inactive; GPR7 antagonist: inactive

How did CCN(/N=C/c1ccc(Cl)cc1)c1cc(=O)n(C)c(=O)[nH]1 do in these assays?
HCV NS3 hel inh: inactive; EBNA-1 inh: 37.3; ZTA DNA inh: inactive; FID counter: inactive; GPR7 antagonist: inactive; EBNA-1 confirm: inactive; ZTA counter trip: inactive

Bioassay records from PubChem BioAssay.
